Measurements reported in ChEMBL document CHEMBL1131578, “Design of a new class of orally active fibrinogen receptor antagonists” (J Med Chem, 1998).
Residues, ends and D or L forms follow the SMILES beside them.

Key:
[1] = molecular target: T1, Integrin alpha-IIb/beta-3 (Homo sapiens, UniProt P05106+P08514); assay: Ability to inhibit the aggregation of fixed human platelets; format: functional
In short: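 Human gel-filtered platelets activated with α-thrombin 1 U/mL (final) for 2 min at room temperature, then thrombin inhibitor 20 μM, fixed in 0.5% paraformaldehyde for 30 min, washed and resuspended at 2×10^8 cells/mL in Tyrode's-HSA. Compound preincubated 1 min with the suspension. Rate relative to no-antagonist control; IC50 calculated.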
Target sequence in this assay (P05106 27-788 limits assumed): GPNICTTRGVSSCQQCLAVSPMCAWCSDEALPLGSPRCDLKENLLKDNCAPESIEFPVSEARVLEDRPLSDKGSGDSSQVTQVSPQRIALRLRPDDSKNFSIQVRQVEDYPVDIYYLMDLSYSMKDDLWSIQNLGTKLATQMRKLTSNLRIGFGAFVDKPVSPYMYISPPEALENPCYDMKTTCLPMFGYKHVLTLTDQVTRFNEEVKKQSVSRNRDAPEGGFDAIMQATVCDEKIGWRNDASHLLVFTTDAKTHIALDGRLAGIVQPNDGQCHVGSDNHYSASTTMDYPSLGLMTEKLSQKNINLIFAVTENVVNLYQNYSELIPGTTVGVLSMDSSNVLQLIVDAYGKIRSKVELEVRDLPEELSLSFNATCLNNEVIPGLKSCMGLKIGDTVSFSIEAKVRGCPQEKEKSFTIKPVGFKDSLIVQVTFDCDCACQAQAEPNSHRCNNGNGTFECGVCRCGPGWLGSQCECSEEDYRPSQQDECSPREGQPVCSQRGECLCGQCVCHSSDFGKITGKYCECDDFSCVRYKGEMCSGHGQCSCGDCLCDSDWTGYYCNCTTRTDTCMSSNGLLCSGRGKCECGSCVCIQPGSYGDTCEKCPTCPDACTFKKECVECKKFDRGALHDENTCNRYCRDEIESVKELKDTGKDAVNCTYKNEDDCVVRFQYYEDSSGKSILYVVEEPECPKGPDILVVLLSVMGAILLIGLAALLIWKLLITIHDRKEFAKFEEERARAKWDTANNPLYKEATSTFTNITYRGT
Target sequence in this assay (P08514 32-887 limits assumed): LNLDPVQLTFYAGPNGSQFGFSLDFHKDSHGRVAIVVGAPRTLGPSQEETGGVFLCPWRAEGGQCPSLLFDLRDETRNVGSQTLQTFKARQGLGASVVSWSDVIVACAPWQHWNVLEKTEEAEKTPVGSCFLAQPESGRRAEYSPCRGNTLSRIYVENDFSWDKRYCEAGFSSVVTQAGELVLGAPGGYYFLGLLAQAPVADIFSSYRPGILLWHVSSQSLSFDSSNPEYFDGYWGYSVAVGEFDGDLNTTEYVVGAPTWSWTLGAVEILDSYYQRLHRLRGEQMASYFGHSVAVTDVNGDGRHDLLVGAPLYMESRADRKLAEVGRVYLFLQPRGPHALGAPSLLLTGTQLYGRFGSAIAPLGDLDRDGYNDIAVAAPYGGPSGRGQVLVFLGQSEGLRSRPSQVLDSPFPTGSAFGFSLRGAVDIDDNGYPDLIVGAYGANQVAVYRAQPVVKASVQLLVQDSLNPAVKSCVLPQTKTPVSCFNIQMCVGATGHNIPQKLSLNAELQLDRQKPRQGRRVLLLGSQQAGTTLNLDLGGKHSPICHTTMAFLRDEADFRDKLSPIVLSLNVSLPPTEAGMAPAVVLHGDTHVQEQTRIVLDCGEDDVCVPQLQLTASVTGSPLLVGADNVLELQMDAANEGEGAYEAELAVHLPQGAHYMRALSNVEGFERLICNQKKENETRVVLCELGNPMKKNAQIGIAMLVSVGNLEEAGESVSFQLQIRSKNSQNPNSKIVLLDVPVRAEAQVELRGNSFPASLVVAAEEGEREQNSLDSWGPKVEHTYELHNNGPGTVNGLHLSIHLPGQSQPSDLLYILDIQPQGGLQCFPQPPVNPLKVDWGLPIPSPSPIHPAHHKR
Target sequence in this assay (P08514 891-1039 limits assumed): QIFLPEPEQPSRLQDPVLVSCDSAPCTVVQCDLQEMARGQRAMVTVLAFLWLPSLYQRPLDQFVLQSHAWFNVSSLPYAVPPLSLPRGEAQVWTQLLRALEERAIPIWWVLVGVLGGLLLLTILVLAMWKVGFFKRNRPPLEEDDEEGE

[2] = Compound was evaluated for the rate of degradation by Carboxypeptidase A.; format: ADME
In short: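 Bovine pancreatic carboxypeptidase A diluted in 5% LiCl, activity checked with hippuryl-L-phenylalanine. Substrate made up at 1.0 mM in 0.05 M Tris with 1.0 M NaCl, pH 7.5, then combined with enzyme (2.0 units total). Incubated 60 min at room temperature, with hydrolysis followed by HPLC every 9 min. Rate of hydrolysis normalized to 1 unit of enzyme.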

[3] = molecular target: T1, Integrin alpha-IIb/beta-3; assay: Inhibition of radiolabeled fibrinogen binding to activated human platelets.; format: functional
In short: (§1)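 Washed human platelets at 1×10^8/mL in Tyrode's buffer, run in duplicate. Inhibitor and labelled fibrinogen added before agonist, either TRAP (SFLLRN-NH2) 100 μM or ADP 10 μM. Incubated 30 min at room temperature, spun through a 20% sucrose cushion, pellet γ-counted. IC50 determined.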
Target sequence in this assay (P05106 27-788 limits assumed): as the sequence (P05106 27-788 limits assumed) above
Target sequence in this assay (P08514 32-887 limits assumed): as the sequence (P08514 32-887 limits assumed) above
Target sequence in this assay (P08514 891-1039 limits assumed): as the sequence (P08514 891-1039 limits assumed) above

[4] = molecular target: Integrin alpha-V/beta-3 (Homo sapiens); assay: Inhibition of HUVEC adhesion to fibrinogen-coated plates
[5] = molecular target: Integrin alpha-V/beta-3 (Homo sapiens); assay: Inhibition of HUVEC adhesion to fibronectin-coated plates
[6] = molecular target: Integrin alpha-V/beta-3 (Homo sapiens); assay: Inhibition of HUVEC adhesion to vitronectin-coated plates
[7] = molecular target: T1, Integrin alpha-IIb/beta-3; assay: Inhibition of radiolabeled fibrinogen binding to activated human platelets; format: functional; in short: as §1
Target sequence in this assay (P05106 27-788 limits assumed): as the sequence (P05106 27-788 limits assumed) above
Target sequence in this assay (P08514 32-887 limits assumed): as the sequence (P08514 32-887 limits assumed) above
Target sequence in this assay (P08514 891-1039 limits assumed): as the sequence (P08514 891-1039 limits assumed) above

[8] = molecular target: T1, Integrin alpha-IIb/beta-3; assay: Percent inhibition of ex vivo platelet aggregation after 3 hours of administration; format: functional, organism-based; conditions: concentration not given here
In short: (§2)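 Mongrel dogs of either sex dosed by intragastric gavage, compound dissolved in deionized water. Citrated venous blood drawn 10 min predose and at 1, 3, 6, 12 and 24 h. PRP adjusted to 300 000 platelets/μL, stirred at 37 °C, primed with epinephrine 1 μM, then ADP 10 μM added. Light-transmission slope read in duplicate, expressed as % decrease versus predose PRP. Mean of at least two dogs per dose.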

[9] = molecular target: T1, Integrin alpha-IIb/beta-3; assay: Percent inhibition of ex vivo platelet aggregation after 1 hour of administration; format: functional, organism-based; conditions: concentration not given here; in short: as §2
[10] = molecular target: T1, Integrin alpha-IIb/beta-3; assay: Inhibition of ex vivo platelet aggregation after 1 hr treatment; format: functional; conditions: concentration not given here; in short: as §2
[11] = molecular target: T1, Integrin alpha-IIb/beta-3; assay: Inhibition of ex vivo platelet aggregation after 3 hr treatment; format: functional; conditions: concentration not given here; in short: as §2
[12] = molecular target: T1, Integrin alpha-IIb/beta-3; assay: Inhibition of ex vivo platelet aggregation after 6 hr treatment; format: functional; conditions: concentration not given here; in short: as §2
[13] = molecular target: T1, Integrin alpha-IIb/beta-3; assay: Percent inhibition of ex vivo platelet aggregation after 6 hours of administration; format: functional, organism-based; conditions: concentration not given here; in short: as §2

An IC50 [1] of 53 nM was found for `CCN(CC(=O)N[C@@H](CC(=O)O)C(=O)N[C@@H](CCCC1CCCCC1)C(=O)O)C(=O)CCCC1CCNCC1` in this work.
An IC50 [1] of 78 nM was found for `CCN(CC(=O)N[C@@H](CC(=O)O)C(=O)N[C@@H](CC1CCCCCCC1)C(=O)O)C(=O)CCCC1CCNCC1` in this work.
An Activity [2] of 0.6 nmol/min/unit, an IC50 [3] of 17 nM and an IC50 [1] of 26 nM were found for `CCN(CC(=O)N[C@@H](CC(=O)O)C(=O)N[C@@H](CC1CCCCC1)C(=O)O)C(=O)CCCC1CCNCC1` in this work. It also gave an IC50 [4] of 1.01 mM, an IC50 [5] of over 1.75 mM and an IC50 [6] of over 1.65 mM.
An IC50 [7] of 11 nM, an Activity [2] of 7.4 nmol/min/unit and an IC50 [1] of 130 nM were found for `CCCC[C@H](NC(=O)[C@H](CC(=O)O)NC(=O)CN(CC)C(=O)CCCC1CCNCC1)C(=O)O` in this work.
An IC50 [1] of 64 nM was found for `CCN(CC(=O)N[C@@H](CC(=O)O)C(=O)N[C@@H](Cc1ccccc1)C(=O)O)C(=O)CCCC1CCNCC1` in this work.
An IC50 [1] of 10000 nM was found for `CC(C)[C@H](NC(=O)[C@H](CC(=O)O)NC(=O)CNC(=O)[C@@H](N)CCCNC(=N)N)C(=O)O` (H-RGDV-OH) in this work.
An IC50 [3] of 10 nM and an IC50 [1] of 72 nM were found for `CCN(CC(=O)N[C@@H](CC(=O)O)C(=O)NCCC1CCCCC1)C(=O)CCCC1CCNCC1` in this work.
An IC50 [1] of 47 nM was found for `CCN(CC(=O)N[C@@H](CC(=O)O)C(=O)N[C@@H](CC1CCCC1)C(=O)O)C(=O)CCCC1CCNCC1` in this work.
An IC50 [1] of 1370 nM was found for `CCN(CC(=O)N[C@@H](CC(=O)O)C(=O)N[C@H](CC1CCCCC1)C(=O)O)C(=O)CCCC1CCNCC1` in this work.
An IC50 [7] of 72 nM and an IC50 [1] of 82 nM were found for `CCN(CC(=O)N[C@@H](CC(=O)O)C(=O)N[C@@H](CC(C)(C)C)C(=O)O)C(=O)CCCC1CCNCC1` in this work.
An IC50 [1] of 210 nM was found for `CCN(CC(=O)N[C@@H](CC(=O)O)C(=O)N[C@H](C(=O)O)C(C)C)C(=O)CCCCC1CCNCC1` in this work.
An IC50 [1] of 470 nM was found for `CCN(CC(=O)N[C@@H](CC(=O)O)C(=O)N[C@H](C(=O)O)C(C)C)C(=O)CCCCCNC(=N)N` in this work.
An IC50 [7] of 16 nM and an IC50 [1] of 64 nM were found for `CCOC(=O)[C@H](CC1CCCCC1)NC(=O)[C@H](CC(=O)O)NC(=O)CN(CC)C(=O)CCCC1CCNCC1` in this work.
An IC50 [3] of 28 nM, an IC50 [1] of 97 nM and an IC50 [4] of over 2.35 mM were found for `CCN(CC(=O)N[C@@H](CC(=O)O)C(=O)N[C@@H](CC1CCCCC1)C(N)=O)C(=O)CCCC1CCNCC1` in this work. For the same compound, the IC50 [5] was over 2.4 mM.
An IC50 [7] of 11 nM and an IC50 [1] of 19 nM were found for `CCN(CC(=O)N[C@@H](CC(=O)O)C(=O)N[C@@H](CC1CCCC2CCCCC21)C(=O)O)C(=O)CCCC1CCNCC1` (stereo partly specified) in this work.
An Activity [2] of 3.1 nmol/min/unit, an IC50 [3] of 22 nM and an IC50 [1] of 110 nM were found for `CCN(CC(=O)N[C@@H](CC(=O)O)C(=O)N[C@@H](Cc1cccc2ccccc12)C(=O)O)C(=O)CCCC1CCNCC1` in this work.
An IC50 [1] of 770 nM was found for `CCN(CC(=O)N[C@@H](CC(=O)O)C(=O)N[C@H](C(=O)O)C(C)C)C(=O)CCC1CCNCC1` in this work.
An IC50 [3] of 11 nM, an IC50 [1] of 31 nM and an IC50 ([4]; huvec) of 1.93 mM were found for `CCN(CC(=O)N[C@@H](CC(=O)O)C(=O)N[C@@H](CCC1CCCCC1)C(=O)O)C(=O)CCCC1CCNCC1` in this work. It also gave an IC50 ([5]; huvec) of over 2.4 mM and an IC50 ([6]; huvec) of over 2.5 mM.
An IC50 [1] of 32 nM was found for `CCN(CC(=O)N[C@@H](CC(=O)O)C(=O)N[C@@H](CC1CCCCCC1)C(=O)O)C(=O)CCCC1CCNCC1` in this work.
An inhibition [8] of 0%, an IC50 [1] of 1060 nM and an inhibition [9] of 47% were found for `CC(C)[C@H](NC(=O)[C@H](CC(=O)O)NC(=O)CNC(=O)CCCC1CCNCC1)C(=O)O` in this work.
An inhibition [10] of 23%, an inhibition [11] of 0% and an inhibition [12] of 0% were found for `CCN(CC(=O)N[C@@H](CC(=O)O)C(=O)N[C@H](C(=O)O)C(C)C)C(=O)CCCCN=C(N)N` in this work.
An IC50 [1] of 32 nM was found for `CCN(CC(=O)N[C@@H](CC(=O)O)C(=O)N[C@H](C(=O)O)C1CCCCC1)C(=O)CCCC1CCNCC1` in this work.
An inhibition [8] of 66%, an IC50 [7] of 8 nM and an inhibition [13] of 20% were found for `CCN(CC(=O)N[C@@H](CC(=O)O)C(=O)N[C@H](C(=O)O)C(C)C)C(=O)CCCC1CCNCC1` in this work. It also gave an IC50 [1] of 27 nM and an inhibition [9] of 80%.
An IC50 [1] of 96 nM was found for `CCN(CC(=O)N[C@@H](CC(=O)O)C(=O)N[C@@H](CC1CCC2CCCCC2C1)C(=O)O)C(=O)CCCC1CCNCC1` (stereo partly specified) in this work.
An IC50 [7] of 260 nM and an IC50 [1] of 720 nM were found for `CCN(CC(=O)N[C@@H](CC(=O)O)C(=O)N[C@@H](C(=O)O)C(C)C)C(=O)CCCC1CCNCC1` in this work.
An IC50 [3] of 22 nM was found for `CCN(CC(=O)N[C@@H](CC(=O)O)C(=O)N[C@@H](Cc1ccc2ccccc2c1)C(=O)O)C(=O)CCCC1CCNCC1` in this work.
An IC50 [1] of 129 nM was found for `CCN(CC(=O)N[C@@H](CC(=O)O)C(=O)N[C@@H](CO)CC1CCCCC1)C(=O)CCCC1CCNCC1` in this work.
